Data on 1 compound can be found in ChEMBL document CHEMBL4376814, “Novel cyclin-dependent kinase 9 (CDK9) inhibitor with suppression of cancer stemness activity against non-small-cell lung cancer” (Eur J Med Chem, 2019).

The source made the active and inactive calls. The calls are words filed in the database; no cut-off is given here.

The nature of data set [1]: Half life in human liver microsomes at 2 uM in presence of NADPH measured up to 1 hr by HPLC analysis. In kind it is ADME, Microsome. An outline of the steps: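 Compound at 2 μM incubated at 37 °C with liver microsomes (1 mg/mL), 3 mM MgCl2 and 0.1 M phosphate buffer pH 7.4; 5 min preincubation, then started with 3 mM NADPH. Aliquots (n = 3) at 0, 10, 20, 30, 45, 60 min quenched with ice-cold acetonitrile, centrifuged, supernatant by HPLC. t1/2 from linear-regression kinetic constant k.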
Background: Liver microsomes are a subcellular fraction often used to study metabolism.

The target in data set [2] is Dual specificity protein kinase CLK2 (Homo sapiens) (UniProt P49760). The data set is described as follows: Inhibition of recombinant human CLK2 (138 to end residues) at 1 uM using YRRAAVPPSPSLSRHSSPHQS(p) EDEEE as substrate measured after 40 mins in presence of [gamma33P]ATP by scintillation counting method relative to control. The essentials: (§1)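 Single-point inhibition at 1 µM was measured in the Eurofins KinaseProfiler panel. Values are the mean of two independent experiments.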

Data set [3] has as its system Discoidin domain-containing receptor 2 (Homo sapiens), Q16832 [UNDEFINED MUTATION]. As to the kind of experiment: Inhibition of recombinant human DDR2 S642A mutant (467 to end residues) at 1 uM using KKSRGDYMTMQIG as substrate measured after 40 mins in presence of [gamma33P]ATP by scintillation counting method relative to control.
In data set [4] the test system is Serine/threonine-protein kinase N1 (Homo sapiens), Q16512 [V901I]. The data set is described as follows: Inhibition of human PRK1 V901I mutant (498 to end residues) at 1 uM using KKLNRTLSFAEPG as substrate measured after 40 mins in presence of [gamma33P]ATP by scintillation counting method relative to control. An outline of the steps:
(§2)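 Percent inhibition of kinase activity at a single compound concentration, measured by the outsourced Eurofins KinaseProfiler panel. Values are the mean of two independent experiments.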

The target in data set [5] is Ephrin type-A receptor 1 (Homo sapiens) (UniProt P21709). The data set is described as follows: Inhibition of recombinant human EphA1 (568 to end residues) at 1 uM using KKKSPGEYVNIEF as substrate measured after 40 mins in presence of [gamma33P]ATP by scintillation counting method relative to control.
The species named for another data set is Homo sapiens. The data set is described as follows: Inhibition of recombinant human PRAK R291E mutant at 1 uM using KKLRRTLSVA as substrate measured after 40 mins in presence of [gamma33P]ATP by scintillation counting method relative to control.
In data set [6] the target is Serine/threonine-protein kinase 4 (Homo sapiens) (UniProt Q13043). As to the kind of experiment: Inhibition of recombinant full-length human MST1 at 1 uM using KKSRGDYMTMQIG as substrate measured after 40 mins in presence of [gamma33P]ATP by scintillation counting method relative to control.
Data set [7] has as its target Mitogen-activated protein kinase kinase kinase 20 (Homo sapiens) (UniProt Q9NYL2). The data set is described as follows: Inhibition of recombinant full-length human ZAK at 1 uM using MBP as substrate measured after 40 mins in presence of [gamma33P]ATP by scintillation counting method relative to control.
The target in data set [8] is Death-associated protein kinase 1 (Homo sapiens) (UniProt P53355). As to the kind of experiment: Inhibition of recombinant human DAPK1 (1 to 296 residues) at 1 uM using KKLNRTLSFAEPG as substrate measured after 40 mins in presence of [gamma33P]ATP by scintillation counting method relative to control.
For data set [9], the target named is Cyclin-dependent kinase-like 4 (Homo sapiens) (UniProt Q5MAI5). The data set is described as follows: Inhibition of human CDKL4 at 1 uM at 1 uM by radiometric method relative to control. The essentials:
as §2

Data set [10] concerns Mast/stem cell growth factor receptor Kit (Homo sapiens), P10721 [V560G]. As to the kind of experiment: Inhibition of recombinant human cKit (544 to end residues) V560G mutant at 1 uM using GGMEDIYFEFMGGKKK as substrate measured after 40 mins in presence of [gamma33P]ATP by scintillation counting method relative to control. An outline of the steps: as §1
Data set [11] concerns the target Ephrin type-A receptor 3 (Homo sapiens) (UniProt P29320). As to the kind of experiment: Inhibition of recombinant human EphA3 (568 to end residues) at 1 uM using poly(Glu, Tyr) 4:1 as substrate measured after 40 mins in presence of [gamma33P]ATP by scintillation counting method relative to control.
Data set [12] deals with Cyclin-dependent kinase 1/cyclin B1 (Homo sapiens) (UniProt P06493+P14635). As to the kind of experiment: Inhibition of recombinant full-length human CDK1/cyclinB at 1 uM using Histone H1 as substrate measured after 40 mins in presence of [gamma33P]ATP by scintillation counting method relative to control. In kind it is protein-complex assay.
Data set [13] concerns Serine/threonine-protein kinase Chk2 (Homo sapiens), O96017 [R145W]. As to the kind of experiment: Inhibition of recombinant human CHK2 R145W mutant (5 to end residues) at 1 uM using KKKVSRSGLYRSPSMPENLNRPR as substrate measured after 40 mins in presence of [gamma33P]ATP by scintillation counting method relative to control. The essentials: as §1
The test system of another data set is A549. As to the kind of experiment: Antiproliferative activity against human A549 cells assessed as inhibition of cell viability after 72 hrs by CCK-8 assay. The format is functional, cell-based. The conditions noted are these: A549, 72 h. An outline of the steps:
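Cells kept at 37 °C, 5% CO2 in DMEM or RPMI-1640 with 10% FBS and 1% penicillin/streptomycin, then seeded at 3000 cells/well (adherent) or 10,000 cells/well (suspension). Exposed to a range of concentrations for 72 h. CCK-8 added for 1-4 h before reading A450. […] Three independent experiments.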

In data set [14] the test system is Serine/threonine-protein kinase Nek4 (Homo sapiens), P51957 [P225A]. As to the kind of experiment: Inhibition of recombinant full-length human NEK4 P225A mutant at 1 uM using myelin basic protein as substrate measured after 40 mins in presence of [gamma33P]ATP by scintillation counting method relative to control.
Data set [15] addresses Ephrin type-A receptor 8 (Homo sapiens) (UniProt P29322). The data set is described as follows: Inhibition of recombinant human EphA8 (615 to 911 residues) at 1 uM using KTFCGTPEYLAPEVRREPRILSEEEQEMFRDFDYIADWC as substrate measured after 40 mins in presence of [gamma33P]ATP by scintillation counting method relative to control.
Data set [16] has as its system NCI-H1299. As to the kind of experiment: Induction of apoptosis in human H1299 cells assessed as viable cells at 0.25 uM after 48 hrs by AnnexinV-FITC/PI staining-based flow cytometric analysis (reference value: 97.1%). In kind it is functional. Conditions: NCI-H1299, 48 h, read-out: Activity.
The target in data set [17] is Tyrosine-protein kinase ZAP-70 (Homo sapiens) (UniProt P43403). As to the kind of experiment: Inhibition of recombinant full-length human ZAP-70 at 1 uM using poly(Glu, Tyr) 4:1 as substrate measured after 40 mins in presence of [gamma33P]ATP by scintillation counting method relative to control.
For data set [18], the target named is G protein-coupled receptor kinase 3 (Homo sapiens) (UniProt P35626). The data set is described as follows: Inhibition of recombinant full-length human GRK3 at 1 uM using casein as substrate measured after 40 mins in presence of [gamma33P]ATP by scintillation counting method relative to control.
Data set [19] has as its system NCI-H1299. The data set is described as follows: Downregulation of KLF4 in human H1299 cells at 0.25 to 1 uM by Western blot analysis. The format is functional, cell-based.

Sequence of Discoidin domain-containing receptor 2 (Homo sapiens), Q16832 [UNDEFINED MUTATION] (Q16832 whole entry, looked up, stated change not applied, the tested form may be a part): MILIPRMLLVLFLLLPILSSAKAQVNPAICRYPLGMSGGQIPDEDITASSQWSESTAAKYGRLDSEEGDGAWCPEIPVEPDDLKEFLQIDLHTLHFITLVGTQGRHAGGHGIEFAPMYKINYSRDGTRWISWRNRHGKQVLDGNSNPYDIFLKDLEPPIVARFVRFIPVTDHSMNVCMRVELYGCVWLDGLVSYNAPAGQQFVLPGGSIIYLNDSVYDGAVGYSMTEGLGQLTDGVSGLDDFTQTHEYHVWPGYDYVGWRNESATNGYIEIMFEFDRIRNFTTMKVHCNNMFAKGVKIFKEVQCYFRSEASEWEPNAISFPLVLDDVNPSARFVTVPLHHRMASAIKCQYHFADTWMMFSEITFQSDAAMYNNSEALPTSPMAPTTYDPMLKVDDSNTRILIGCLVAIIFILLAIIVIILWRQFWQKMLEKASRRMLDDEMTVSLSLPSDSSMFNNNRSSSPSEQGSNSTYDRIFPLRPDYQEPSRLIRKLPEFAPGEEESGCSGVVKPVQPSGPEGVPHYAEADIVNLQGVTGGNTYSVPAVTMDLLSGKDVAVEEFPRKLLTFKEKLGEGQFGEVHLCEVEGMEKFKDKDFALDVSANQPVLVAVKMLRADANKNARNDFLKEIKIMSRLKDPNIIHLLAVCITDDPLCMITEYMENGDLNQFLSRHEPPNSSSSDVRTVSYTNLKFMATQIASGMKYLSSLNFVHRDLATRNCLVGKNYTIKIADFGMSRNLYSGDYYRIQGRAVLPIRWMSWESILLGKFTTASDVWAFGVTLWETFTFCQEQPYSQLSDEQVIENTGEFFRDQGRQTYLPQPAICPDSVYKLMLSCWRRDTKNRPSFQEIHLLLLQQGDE
Sequence of Cyclin-dependent kinase-like 4 (Homo sapiens) (Q5MAI5 whole entry): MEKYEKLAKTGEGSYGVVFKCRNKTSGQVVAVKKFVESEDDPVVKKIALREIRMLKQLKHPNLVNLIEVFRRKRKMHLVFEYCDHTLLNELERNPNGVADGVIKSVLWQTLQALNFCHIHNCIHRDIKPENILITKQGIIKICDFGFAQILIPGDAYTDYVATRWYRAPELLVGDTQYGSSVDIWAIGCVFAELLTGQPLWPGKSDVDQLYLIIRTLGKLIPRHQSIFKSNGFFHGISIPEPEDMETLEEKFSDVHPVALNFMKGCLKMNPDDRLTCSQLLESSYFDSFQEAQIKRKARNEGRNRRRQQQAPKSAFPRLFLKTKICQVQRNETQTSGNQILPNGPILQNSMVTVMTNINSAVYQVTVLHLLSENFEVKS
Sequence of Ephrin type-A receptor 3 (Homo sapiens) (P29320 whole entry): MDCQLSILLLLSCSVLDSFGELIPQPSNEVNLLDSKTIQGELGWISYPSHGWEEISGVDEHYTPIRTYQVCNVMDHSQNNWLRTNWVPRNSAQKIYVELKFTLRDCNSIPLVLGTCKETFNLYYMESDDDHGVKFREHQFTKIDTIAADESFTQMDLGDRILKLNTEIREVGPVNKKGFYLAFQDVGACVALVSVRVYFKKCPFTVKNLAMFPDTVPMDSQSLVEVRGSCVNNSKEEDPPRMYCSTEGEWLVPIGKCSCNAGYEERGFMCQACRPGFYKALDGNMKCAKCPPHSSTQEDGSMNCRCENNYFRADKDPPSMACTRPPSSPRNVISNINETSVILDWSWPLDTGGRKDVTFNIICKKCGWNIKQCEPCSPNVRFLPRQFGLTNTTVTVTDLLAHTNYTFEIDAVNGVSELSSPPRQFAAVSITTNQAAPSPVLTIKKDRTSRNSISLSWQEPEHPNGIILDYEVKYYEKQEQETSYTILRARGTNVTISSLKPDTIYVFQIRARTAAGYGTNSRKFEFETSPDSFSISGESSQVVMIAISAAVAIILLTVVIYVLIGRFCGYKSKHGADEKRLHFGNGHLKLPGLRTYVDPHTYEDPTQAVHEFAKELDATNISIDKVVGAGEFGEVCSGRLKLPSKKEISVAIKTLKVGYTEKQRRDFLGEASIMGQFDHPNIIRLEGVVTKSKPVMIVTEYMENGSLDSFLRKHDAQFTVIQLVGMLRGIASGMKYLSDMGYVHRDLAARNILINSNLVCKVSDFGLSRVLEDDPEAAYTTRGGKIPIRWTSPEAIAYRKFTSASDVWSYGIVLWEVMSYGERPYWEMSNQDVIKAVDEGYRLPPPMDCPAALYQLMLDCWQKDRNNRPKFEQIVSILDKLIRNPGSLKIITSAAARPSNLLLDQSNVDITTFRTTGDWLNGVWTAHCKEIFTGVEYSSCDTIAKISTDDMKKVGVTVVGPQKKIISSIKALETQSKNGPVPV
Sequence of Ephrin type-A receptor 1 (Homo sapiens) (P21709 whole entry): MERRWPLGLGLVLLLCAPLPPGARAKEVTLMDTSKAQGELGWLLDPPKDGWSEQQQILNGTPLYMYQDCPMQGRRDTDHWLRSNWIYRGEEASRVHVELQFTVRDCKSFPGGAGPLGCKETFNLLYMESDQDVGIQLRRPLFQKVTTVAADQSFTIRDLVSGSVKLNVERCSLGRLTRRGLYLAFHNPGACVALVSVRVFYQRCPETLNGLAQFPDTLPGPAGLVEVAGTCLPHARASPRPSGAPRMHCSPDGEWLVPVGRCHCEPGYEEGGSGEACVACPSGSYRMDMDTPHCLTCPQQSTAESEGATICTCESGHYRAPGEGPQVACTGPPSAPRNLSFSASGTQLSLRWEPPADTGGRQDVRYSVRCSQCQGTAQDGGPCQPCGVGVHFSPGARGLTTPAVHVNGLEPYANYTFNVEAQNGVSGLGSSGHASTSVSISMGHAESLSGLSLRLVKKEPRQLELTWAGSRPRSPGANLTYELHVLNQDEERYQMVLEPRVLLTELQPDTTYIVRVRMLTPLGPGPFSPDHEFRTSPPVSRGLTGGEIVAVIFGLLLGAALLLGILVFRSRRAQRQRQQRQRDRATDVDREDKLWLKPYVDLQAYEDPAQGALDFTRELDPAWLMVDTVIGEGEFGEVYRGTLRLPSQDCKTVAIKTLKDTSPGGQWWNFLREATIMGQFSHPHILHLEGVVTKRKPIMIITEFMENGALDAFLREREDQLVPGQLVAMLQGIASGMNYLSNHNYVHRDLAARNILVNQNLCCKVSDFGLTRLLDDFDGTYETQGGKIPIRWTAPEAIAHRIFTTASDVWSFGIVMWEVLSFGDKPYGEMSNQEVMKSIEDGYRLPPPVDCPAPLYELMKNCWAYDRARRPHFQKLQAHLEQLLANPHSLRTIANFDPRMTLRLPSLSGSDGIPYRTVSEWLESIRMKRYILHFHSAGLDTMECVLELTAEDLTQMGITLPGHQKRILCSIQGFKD
Sequence of Serine/threonine-protein kinase Chk2 (Homo sapiens), O96017 [R145W] (O96017 whole entry R145W): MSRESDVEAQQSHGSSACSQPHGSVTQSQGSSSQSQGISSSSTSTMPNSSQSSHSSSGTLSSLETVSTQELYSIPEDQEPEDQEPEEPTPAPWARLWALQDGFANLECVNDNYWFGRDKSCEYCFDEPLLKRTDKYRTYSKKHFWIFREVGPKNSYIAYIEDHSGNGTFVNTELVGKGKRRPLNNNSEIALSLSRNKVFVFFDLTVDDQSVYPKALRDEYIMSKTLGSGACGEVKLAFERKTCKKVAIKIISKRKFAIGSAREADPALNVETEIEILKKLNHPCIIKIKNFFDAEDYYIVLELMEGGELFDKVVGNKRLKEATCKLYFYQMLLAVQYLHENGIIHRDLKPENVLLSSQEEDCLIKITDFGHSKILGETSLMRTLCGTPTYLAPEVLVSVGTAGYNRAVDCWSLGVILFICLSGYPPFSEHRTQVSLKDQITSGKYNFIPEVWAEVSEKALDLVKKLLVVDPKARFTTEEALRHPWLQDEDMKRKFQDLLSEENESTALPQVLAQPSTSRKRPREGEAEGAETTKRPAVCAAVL
Sequence of Serine/threonine-protein kinase Nek4 (Homo sapiens), P51957 [P225A] (P51957 whole entry P225A, the tested form may be a part): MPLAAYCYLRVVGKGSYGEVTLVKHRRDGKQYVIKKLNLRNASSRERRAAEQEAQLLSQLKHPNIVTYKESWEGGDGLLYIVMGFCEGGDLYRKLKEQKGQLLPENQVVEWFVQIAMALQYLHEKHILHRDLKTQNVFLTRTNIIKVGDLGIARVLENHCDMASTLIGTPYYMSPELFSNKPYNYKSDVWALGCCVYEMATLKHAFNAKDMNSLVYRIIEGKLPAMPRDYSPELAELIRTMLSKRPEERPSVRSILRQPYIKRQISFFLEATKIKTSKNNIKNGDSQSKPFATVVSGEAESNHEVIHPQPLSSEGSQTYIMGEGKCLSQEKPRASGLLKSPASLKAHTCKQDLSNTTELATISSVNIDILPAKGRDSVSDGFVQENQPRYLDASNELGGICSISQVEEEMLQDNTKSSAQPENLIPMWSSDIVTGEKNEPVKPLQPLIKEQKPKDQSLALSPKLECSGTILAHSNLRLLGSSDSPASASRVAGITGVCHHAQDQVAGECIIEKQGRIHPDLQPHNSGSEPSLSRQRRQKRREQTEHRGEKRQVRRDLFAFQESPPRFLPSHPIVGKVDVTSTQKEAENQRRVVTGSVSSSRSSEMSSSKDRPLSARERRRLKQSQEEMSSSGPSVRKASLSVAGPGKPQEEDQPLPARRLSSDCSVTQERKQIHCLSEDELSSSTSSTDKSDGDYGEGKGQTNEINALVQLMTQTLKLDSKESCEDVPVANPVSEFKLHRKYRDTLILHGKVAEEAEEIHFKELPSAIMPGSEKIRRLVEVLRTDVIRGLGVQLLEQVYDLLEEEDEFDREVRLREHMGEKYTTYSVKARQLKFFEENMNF
Sequence of Dual specificity protein kinase CLK2 (Homo sapiens) (P49760 whole entry, looked up): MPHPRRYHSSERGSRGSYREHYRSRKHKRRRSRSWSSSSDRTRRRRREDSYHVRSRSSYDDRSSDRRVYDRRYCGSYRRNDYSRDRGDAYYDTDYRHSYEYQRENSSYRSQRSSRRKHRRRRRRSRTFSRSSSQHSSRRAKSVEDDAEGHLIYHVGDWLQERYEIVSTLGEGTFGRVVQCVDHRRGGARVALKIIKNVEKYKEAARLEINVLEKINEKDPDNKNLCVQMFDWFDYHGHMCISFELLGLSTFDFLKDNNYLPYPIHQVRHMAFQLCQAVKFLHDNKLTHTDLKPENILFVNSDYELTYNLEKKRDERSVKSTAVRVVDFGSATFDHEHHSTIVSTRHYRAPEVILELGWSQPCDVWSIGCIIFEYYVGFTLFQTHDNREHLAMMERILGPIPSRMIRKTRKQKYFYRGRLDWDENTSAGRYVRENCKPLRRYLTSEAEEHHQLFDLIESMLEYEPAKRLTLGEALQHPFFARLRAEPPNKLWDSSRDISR

As to `CN(C)C(=O)c1cc2cnc(Nc3ccc(NC(=O)CCCCCCCN=C=S)cc3)nc2n1C1CCCC1`, in data set [1], the half-life – broadly, how long it takes for the measured level to halve – at 2 µM is 33 min. Also, the inhibition (commonly the drop in the measured response relative to a control, in per cent) in [2] worked out at 12%; in [3], 17%; in data set [4], 3%; in [5] it was 44%; in the data set filed under Homo sapiens, 3%; in data set [6], 17%. For the same compound, the inhibition was 86% in data set [7]; -5% in [8]; 25% in data set [9]; 54% in data set [10]; 5% in data set [11]; 58% in data set [12]. Further, the inhibition in [13] stood at 52%; in data set [14] it was 63%; in data set [15] it was 2%; in data set [17] it was 13%; in [18] it was 3%. The IC50 (in general, the midpoint of a concentration-inhibition curve) in the data set with A549 turned out to be 450 nM. Besides, the viability at 0.25 µM with NCI-H1299 [16] turned out to be 96.7%. The result in the data set with NCI-H1299 [19] was Active.
